Measured values from ChEMBL document CHEMBL1671779, “In vivo trypanosomicidal activity of imidazole- or pyrazole-based benzo[g]phthalazine derivatives against acute and chronic phases of Chagas disease” (J Med Chem, 2011).
Activity calls are given as the source filed them.

Assays:
[1] = test system: Mus musculus; assay: Toxicity in BALB/c mouse assessed as mortality at 5 mg/kg, ip; assay type: organism-based; set-up: dose 5 mg/kg, route intraperitoneal; conditions: in vivo
[2] = test system: Trypanosoma cruzi; assay: Antitrypanosomal activity against trypomastigote of Trypanosoma cruzi infected in BALB/c mouse assessed as increase of host survival at 1 mg/kg, ip for 5 days administered 7 days after infection; assay type: functional
Summary of the method: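 Female BALB/c mice (6-8 weeks, 25-30 g) in groups of five were infected intraperitoneally with T. cruzi metacyclic forms, with circulating parasites confirmed on day 5 by microhematocrit. They were dosed intraperitoneally at 1 mg/kg/day for five consecutive days (days 7-12 post-infection) and compared with infected untreated and uninfected controls. Deaths were recorded every two days.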

[3] = test system: Trypanosoma cruzi; assay: Antitrypanosomal activity against trypomastigote of Trypanosoma cruzi infected in BALB/c mouse assessed as reduction of parasitemia at 1 mg/kg, ip for 5 days measured after 40 days postinfection; assay type: functional, organism-based; set-up: dose 1 mg/kg
Summary of the method: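 Female BALB/c mice (6–8 weeks, 25–30 g), groups of five, infected ip with 3 × 10^3 metacyclic forms. Dosed 1 mg/kg/day ip for days 7–12 post-infection. Tail blood (5 μL) diluted 1:15 in citrate/lysis buffer pH 7.2; parasites counted in Neubauer chamber; deaths recorded every two days.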

[4] = test system: Trypanosoma cruzi; assay: Antitrypanosomal activity against trypomastigote of Trypanosoma cruzi infected in BALB/c mouse assessed as reduction of anti-Trypanosoma cruzi antibody level at 1 mg/kg, ip qd for 5 days measured after 120 days postinfection by ELISA; assay type: functional; conditions: route intraperitoneal
Summary of the method: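 Female BALB/c mice (6–8 weeks, 25–30 g; groups of four for serology) infected ip with 3 × 10^3 metacyclic forms. Dosed 1 mg/kg/day ip for five consecutive days, days 7–12 post-infection. Sera diluted 1:100 tested by ELISA against soluble T. cruzi epimastigote Fe-SOD antigen at days 40 and 120. Read at 490 nm; cutoff is negative-control mean + 3 SD.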

[5] = Inhibition of Trypanosoma cruzi iron superoxide dismutase assessed as inhibition of NADPH reduction
Summary of the method: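 Maracay epimastigotes sonicated in sucrose/Tris/EDTA buffer, pH 7.8. Clarified supernatant taken through 35–85% ammonium sulfate cut, then desalted into 20 mM phosphate pH 7.8 with 1 mM EDTA. Activity measured by NAD(P)H oxidation; 1 U gives 50% inhibition of the rate. Compounds at 1, 10, 25, 50, 100 μM. IC50 by linear regression; five determinations; Newman-Keuls test.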

[6] = biological target: Superoxide dismutase [Cu-Zn] (Homo sapiens, UniProt P00441); assay: Inhibition of human Cu-Zn superoxide dismutase assessed as inhibition of NADPH reduction
Sequence of Superoxide dismutase [Cu-Zn] (P00441 whole entry): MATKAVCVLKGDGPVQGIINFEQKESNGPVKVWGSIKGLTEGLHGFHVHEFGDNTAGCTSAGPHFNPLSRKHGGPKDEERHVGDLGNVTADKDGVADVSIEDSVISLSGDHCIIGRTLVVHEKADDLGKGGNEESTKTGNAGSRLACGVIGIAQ
Summary of the method: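 Human erythrocyte CuZn-SOD, purchased, assayed by NAD(P)H oxidation; 1 U gives 50% inhibition of the rate. Compounds at 1, 10, 25, 50, 100 μM. IC50 by linear regression; five determinations; Newman-Keuls test.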

[7] = test system: Trypanosoma cruzi; assay: Effect on metabolic excretion in epimastigotes of Trypanosoma cruzi assessed as L-alanine excretion level at IC25 concentration after 72 hrs by nuclear magnetic resonance spectroscopy analysis; assay type: ADME, organism-based
Summary of the method: (§1)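 Epimastigote cultures started at 5 × 10^5 cells/mL and given drug at IC25, 72 h at 28 °C. Excreted metabolites assessed by 1H NMR of spent medium, compared with cell-free medium.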

[8] = test system: Trypanosoma cruzi; assay: Effect on metabolic excretion in epimastigotes of Trypanosoma cruzi assessed as acetate excretion level at IC25 concentration after 72 hrs by nuclear magnetic resonance spectroscopy analysis; assay type: ADME, organism-based; summary of the method: as §1
[9] = test system: Trypanosoma cruzi; assay: Effect on metabolic excretion in epimastigotes of Trypanosoma cruzi assessed as succinate excretion level at IC25 concentration after 72 hrs by nuclear magnetic resonance spectroscopy analysis; assay type: ADME, organism-based; summary of the method: as §1
[10] = test system: Trypanosoma cruzi; assay: Antitrypanosomal activity against epimastigotes of Trypanosoma cruzi assessed as change in ultrastructural morphological changes at IC25 concentration after 72 hrs by transmission electron microscopy; assay type: functional, organism-based
Summary of the method: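 Epimastigotes at 5 × 10^6 cells/mL cultured with drug at IC25 for 72 h. Pelleted at 400g, washed in PBS, then fixed in 2% formaldehyde-glutaraldehyde in 0.05 M cacodylate pH 7.4 for 2 h at 4 °C before transmission electron microscopy.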

[11] = test system: Trypanosoma cruzi; assay: Antitrypanosomal activity against epimastigote of Trypanosoma cruzi Maracay after 72 hrs; assay type: functional, organism-based
Summary of the method: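 Maracay strain epimastigotes in exponential phase, obtained in NNN medium with MEM and 20% inactivated FBS and then kept in monophasic MTL culture. Seeded at 2 × 10^6 parasites/mL with 1, 10, 25, 50 or 100 μM compound (0.01% DMSO). Parasites counted by Neubauer hemocytometer at 72 h; IC50 derived.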

[12] = test system: Vero; assay: Cytotoxicity against african green monkey Vero cells after 72 hrs by trypan blue assay; assay type: cell-based; conditions: Chlorocebus sabaeus
Summary of the method: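 Vero cells in MEM with 10% inactivated FCS, pH 7.2, 37 °C, 5% CO2. Seeded at 1 × 10^5 cells/mL and grown 2 days, then exposed 72 h to 1, 10, 25, 50 or 100 μM. Viability scored by trypan blue (0.1%) relative to control; IC50 obtained by linear regression.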

[13] = test system: Trypanosoma cruzi; assay: Antitrypanosomal activity against Trypanosoma cruzi infected in african green monkey Vero cells assessed as reduction of parasite infection rate at IC25 after 10 days; assay type: functional; set-up: scale not given: the % may be the effect or the level left
Summary of the method: (§2)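 Vero cells seeded at 1 × 10^5 cells/well on coverslips and grown 2 days in MEM at 37 °C, 5% CO2. Infected with metacyclic forms at 10:1, obtained by culture in modified Grace's medium at 28 °C for 12 days. Drug present 6 h, then removed by washing; cultures grown 10 days with medium renewed every 48 h. Methanol-fixed, Giemsa-stained; >100 host cells counted; means of four determinations.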

[14] = test system: Trypanosoma cruzi; assay: Antitrypanosomal activity against Trypanosoma cruzi infected in african green monkey Vero cells assessed as reduction of amastigote number per infected cell at IC25 after 10 days relative to control; assay type: functional; set-up: scale not given: the % may be the effect or the level left; summary of the method: as §2
[15] = test system: Trypanosoma cruzi; assay: Antitrypanosomal activity against Trypanosoma cruzi infected in african green monkey Vero cells assessed as reduction of trypomastigote number per infected cell at IC25 after 10 days relative to control; assay type: functional; set-up: scale not given: the % may be the effect or the level left
[16] = Selectivity index, ratio of IC50 for african green monkey Vero cells to IC50 for epimastigote of Trypanosoma cruzi Maracay; assay type: toxicity, cell-based; conditions: read-out: Selectivity Index
[17] = test system: Trypanosoma cruzi; assay: Effect on metabolic excretion in epimastigotes of Trypanosoma cruzi assessed as lactate excretion level at IC25 concentration after 72 hrs by nuclear magnetic resonance spectroscopy analysis; assay type: ADME, organism-based; summary of the method: as §1
[18] = test system: Trypanosoma cruzi; assay: Effect on metabolic excretion in epimastigotes of Trypanosoma cruzi assessed as malate excretion level at IC25 concentration after 72 hrs by nuclear magnetic resonance spectroscopy analysis; assay type: ADME, organism-based
[19] = test system: Mus musculus; assay: Toxicity in Trypanosoma cruzi infected BALB/c mouse assessed as lymphocytic infiltration at 5 mg/kg, ip administered 90 days after postinfection by conventional light microscopic analysis; assay type: organism-based; set-up: dose 5 mg/kg, route intraperitoneal; conditions: in vivo, 2160 h
Summary of the method: (§3)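 Livers of infected mice dosed at 5 mg/kg, examined at 90 days post-infection. Paraffin sections 4–5 μm, stained with Giemsa, H&E and Masson's trichrome. Slides coded for blinded light microscopy, ≥30 fields per slide. Alterations scored 0–5.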

[20] = test system: Mus musculus; assay: Toxicity in Trypanosoma cruzi infected BALB/c mouse assessed as hepatic destruction at 5 mg/kg, ip administered 90 days after postinfection by conventional light microscopic analysis; assay type: organism-based; set-up: dose 5 mg/kg, route intraperitoneal; conditions: in vivo, 2160 h; summary of the method: as §3
[21] = test system: Mus musculus; assay: Toxicity in Trypanosoma cruzi infected BALB/c mouse assessed as lymphocytic infiltration in portal tracts at 5 mg/kg, ip administered 90 days after postinfection by conventional light microscopic analysis; assay type: organism-based; set-up: dose 5 mg/kg, route intraperitoneal; conditions: in vivo, 2160 h; summary of the method: as §3
[22] = test system: Mus musculus; assay: Toxicity in Trypanosoma cruzi infected BALB/c mouse assessed as small interstitial hemorrhage at 5 mg/kg, ip administered 90 days after postinfection by conventional light microscopic analysis; assay type: organism-based; set-up: dose 5 mg/kg, route intraperitoneal; conditions: in vivo, 2160 h; summary of the method: as §3

## Clc1nnc(NCCCn2ccnc2)c2cc3ccccc3cc12
[1]
  Activity: Non-toxic
[2]
  Activity: Active
[3]
  Activity: Active
[4]
  deltaA: -0.151 absorbance units
[5]
  IC50: 1.3 µM
[6]
  IC50: 129 µM
[7]
  Activity: 61%
[8]
  Activity: -26%
[9]
  Activity: -49%
[10]
  Activity: Active

## c1ccc2cc3c(Nc4cc[nH]n4)nnc(Nc4cc[nH]n4)c3cc2c1 [1,4-BIS(3'-PYRAZOLYLAMINO)BENZO[G]PHTHALAZINE]
[11]
  IC50: 32.8 µM
[12]
  IC50: 98.3 µM
[13]
  Activity: 63%
[14]
  Activity: 40%
[15]
  Activity: 53%
[2]
  Activity: Active
[3]
  Activity: Active
[4]
  deltaA: 0.138 absorbance units
[5]
  IC50: 22.9 µM
[10]
  Activity: Active

## c1ccc2cc3c(Nc4ccn[nH]4)nnc(Nc4ccn[nH]4)c3cc2c1 [1,4-BIS(3'-PYRAZOLYLAMINO)BENZO[G]PHTHALAZINE]
[16]
  selectivity ratio: 2.99
[1]
  Activity: Non-toxic
[6]
  IC50: 96.6 µM
[9]
  Activity: -24%
[17]
  Activity: -55%
[18]
  Activity: 100%

## O=C(Cn1ccnc1[N+](=O)[O-])NCc1ccccc1 [BENZNIDAZOLE]
[13]
  Activity: 39%
[14]
  Activity: 15%
[15]
  Activity: 43%
[2]; route intraperitoneal
  Activity: 80%
[4]
  deltaA: 0.11 absorbance units

## c1ccc2cc3c(NCCCn4ccnc4)nnc(NCCCn4ccnc4)c3cc2c1
[1]
  Activity: Non-toxic
[2]
  Activity: Active
[3]
  Activity: Active
[4]
  deltaA: 0.266 absorbance units
[5]
  IC50: 28.3 µM
[6]
  IC50: 67.9 µM
[7]
  Activity: 43%
[8]
  Activity: -22%
[9]
  Activity: -27%

## Clc1nnc(NCCc2c[nH]cn2)c2cc3ccccc3cc12
[1]
  Activity: Non-toxic
[2]
  Activity: Active
[3]
  Activity: Active
[4]
  deltaA: -0.076 absorbance units
[5]
  IC50: 9.4 µM
[6]
  IC50: 787 µM
[7]
  Activity: 22%
[8]
  Activity: -18%
[9]
  Activity: -37%
[10]
  Activity: Active
[19]
  Activity: Toxic
[20]
  Activity: Toxic

## c1ccc2cc3c(NCCc4c[nH]cn4)nnc(NCCc4c[nH]cn4)c3cc2c1
[2]
  Activity: Active
[3]
  Activity: Active
[4]
  deltaA: 0.044 absorbance units
[5]
  IC50: 29.6 µM
[10]
  Activity: Active

## c1ccc2cc3c(NCCc4cnc[nH]4)nnc(NCCc4cnc[nH]4)c3cc2c1
[1]
  Activity: Non-toxic
[6]
  IC50: 366 µM
[7]
  Activity: 35%
[8]
  Activity: -30%
[9]
  Activity: -39%

## Clc1nnc(Nc2cc[nH]n2)c2cc3ccccc3cc12
[11]
  IC50: 17.5 µM
[12]
  IC50: 133 µM
[16]
  selectivity ratio: 7.58
[13]
  Activity: 68%
[14]
  Activity: 56%
[15]
  Activity: 63%
[1]
  Activity: Non-toxic
[2]
  Activity: Active
[3]
  Activity: Active
[4]
  deltaA: -0.228 absorbance units
[5]
  IC50: 17.2 µM
[6]
  IC50: 103 µM
[8]
  Activity: -36%
[9]
  Activity: 27%
[17]
  Activity: -61%
[10]
  Activity: Active
[21]
  Activity: Toxic
[22]
  Activity: Toxic
